Values after ≈ are worked out from the molar mass of the structure shown. Active and inactive are the calls of the source. The calls are words filed in the database; no cut-off is given here.
Experiments:
[1] = test system: Candida albicans; assay: Antifungal activity against azole-resistant Candida albicans ATCC 90819 after 48 hrs in presence of posaconazole by checkerboard microdilution assay; format: functional; details: ATCC 90819, 48 h
Procedure, shortened: (§1)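 Checkerboard combinations of the aminoglycoside amphiphile with posaconazole against yeast strains, run in duplicate. Each agent's MIC is taken alone and in combination. The fractional inhibitory concentration index (FICI) is calculated to classify the interaction.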

[2] = test system: Candida albicans; assay: Antifungal activity against azole-susceptible Candida albicans ATCC MYA-2310 after 48 hrs in presence of posaconazole by checkerboard microdilution assay; format: functional; details: ATCC MYA-2310, 48 h; procedure, shortened: as §1
[3] = test system: Candida albicans; assay: Antifungal activity against azole-resistant Candida albicans MYA-1237 after 48 hrs in presence of posaconazole by checkerboard microdilution assay; format: functional; details: MYA-1237, 48 h; procedure, shortened: as §1
[4] = test system: Candida albicans; assay: Antifungal activity against azole-resistant Candida albicans MYA-1003 after 48 hrs in presence of posaconazole by checkerboard microdilution assay; format: functional; details: MYA-1003, 48 h; procedure, shortened: as §1
[5] = test system: Candida albicans; assay: Antifungal activity against azole-resistant Candida albicans ATCC 64124 at sub-MIC measured over 24 hrs by time-kill assay; format: functional, organism-based
Procedure, shortened: (§2)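 Time-kill assay on C. albicans ATCC 64124 cultures exposed to test compound at 1/2 MIC, MIC and higher concentrations. Amphotericin B at 1 μg/mL and a no-drug culture serve as controls. CFU are counted at intervals over 24 h.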

[6] = test system: Candida albicans; assay: Antifungal activity against azole-resistant Candida albicans ATCC 64124 at MIC measured after 6 hrs by time-kill assay; format: functional; procedure, shortened: as §2
[7] = test system: Candida albicans; assay: Antifungal activity against azole-resistant Candida albicans ATCC 64124 assessed as cell death after 12 hrs by time-kill assay; format: functional, organism-based; procedure, shortened: as §2
[8] = test system: Candida albicans; assay: Antifungal activity against azole-resistant Candida albicans ATCC 64124 assessed as cell membrane permeabilization at twice the MIC after 1 hr by propidium iodide-staining based fluorescence microscopic analysis (reference value: <2%); format: functional
[9] = Hemolytic activity against mouse RBC at 7.8 ug/ml after 60 mins; format: ADME, cell-based, Erythrocyte; details: red blood cells, read-out: Activity
[10] = Hemolytic activity against mouse RBC at 500 ug/ml after 60 mins; format: ADME, cell-based, Erythrocyte; details: red blood cells, read-out: Activity
[11] = test system: A549; assay: Cytotoxicity against human A549 cells after 24 hrs by resazurin assay; format: cell-based; details: Homo sapiens, A549, 24 h
[12] = Cytotoxicity against human BEAS2B cells after 24 hrs by resazurin assay; format: cell-based, BEAS-2B; details: Homo sapiens, BEAS-2B
[13] = test system: Klebsiella pneumoniae; assay: Antibacterial activity against Klebsiella pneumoniae ATCC 27736 by microdilution method; format: functional
Procedure, shortened: (§3)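 Broth microdilution MIC against the named bacterial strain, reported in μg/mL; each determination run at least in duplicate.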

[14] = Activity of AAC(3)-4 (unknown origin) assessed as compound acetylation activity by Ellman's method
[15] = test system: Candida albicans; assay: Antifungal activity against azole-resistant Candida albicans ATCC 64124 assessed as cell membrane permeabilization at 1 times MIC after 1 hr by propidium iodide-staining based fluorescence microscopic analysis (reference value: <2%); format: functional
[16] = test system: Bacillus subtilis; assay: Antibacterial activity against Bacillus subtilis 168 by microdilution method; format: functional; details: subsp. subtilis str. 168; procedure, shortened: as §3
[17] = test system: Listeria monocytogenes; assay: Antibacterial activity against Listeria monocytogenes ATCC 19115 by microdilution method; format: functional; procedure, shortened: as §3
[18] = test system: Staphylococcus aureus; assay: Antibacterial activity against methicillin-resistant Staphylococcus aureus by microdilution method; format: functional
Procedure, shortened: (§4)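 Broth microdilution MIC, in μg/mL, against a panel of Gram-positive and Gram-negative strains. Run at least in duplicate.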

[19] = test system: Staphylococcus aureus; assay: Antibacterial activity against Staphylococcus aureus NRS382 (USA 100) by microdilution method; format: functional; procedure, shortened: as §3
[20] = test system: Staphylococcus aureus; assay: Antibacterial activity against Staphylococcus aureus NRS383 (USA 200) by microdilution method; format: functional; procedure, shortened: as §3
[21] = test system: Staphylococcus aureus; assay: Antibacterial activity against Staphylococcus aureus NRS385 (USA 300) by microdilution method; format: functional; procedure, shortened: as §4
[22] = test system: Staphylococcus epidermidis; assay: Antibacterial activity against Staphylococcus epidermidis ATCC 12228 by microdilution method; format: functional; procedure, shortened: as §3
[23] = test system: Acinetobacter baumannii; assay: Antibacterial activity against Acinetobacter baumannii ATCC 19606 by microdilution method; format: functional; procedure, shortened: as §3
[24] = test system: Enterobacter cloacae; assay: Antibacterial activity against Enterobacter cloacae ATCC 13047 by microdilution method; format: functional; procedure, shortened: as §3
[25] = test system: Escherichia coli; assay: Antibacterial activity against Escherichia coli MC1061 by microdilution method; format: functional; procedure, shortened: as §4
[26] = test system: Pseudomonas aeruginosa; assay: Antibacterial activity against Pseudomonas aeruginosa ATCC 27853 by microdilution method; format: functional; procedure, shortened: as §3
[27] = test system: Salmonella enterica; assay: Antibacterial activity against Salmonella enterica ATCC 14028 by microdilution method; format: functional; procedure, shortened: as §3
[28] = test system: Bacillus subtilis subsp. subtilis str. 168; assay: Activity of Bacillus subtilis 168 APH(2'')-1a assessed as compound phosphorylation activity by Ellman's method
[29] = Activity of AAC(6')-1e/APH(2'')-1a (unknown origin) assessed as compound acetylation activity by Ellman's method
[30] = test system: Serratia marcescens; assay: Activity of Serratia marcescens AAC(6')-2d assessed as compound acetylation activity by Ellman's method
[31] = test system: Mycobacterium tuberculosis; assay: Activity of Mycobacterium tuberculosis AAC(2')-1c assessed as compound acetylation activity by Ellman's method
[32] = test system: Mycobacterium tuberculosis; assay: Activity of Mycobacterium tuberculosis Eis assessed as compound acetylation activity by Ellman's method
[33] = Activity of Mycobacterium tuberculosis AAC(2')-1c/AAC(3)-4 (unknown origin) assessed as compound conversion to 3'-acetylated product incubated for 20 hrs by TLC analysis
[34] = Activity of Mycobacterium tuberculosis AAC(2')-1c/Serratia marcescens AAC(6')-2d assessed as compound conversion to 6'-monoacetylated product incubated for 20 hrs by TLC analysis
[35] = Activity of AAC(3)-4 (unknown origin)/Serratia marcescens AAC(6')-2d assessed as compound conversion to 3'-acetylated product incubated for 20 hrs by TLC analysis
[36] = Activity of Mycobacterium tuberculosis AAC(2')-1c/AAC(3)-4 (unknown origin)/Serratia marcescens AAC(6')-2d (unknown origin) assessed as compound conversion to 3'-monoacetylated product incubated for 20 hrs by TLC analysis
[37] = test system: Candida albicans; assay: Antifungal activity against azole-resistant Candida albicans ATCC 10231 after 48 hrs by microbroth dilution method; format: functional; details: ATCC 10231, 48 h
Procedure, shortened: (§5)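 Yeast MIC by broth microdilution, run in duplicate. The aminoglycoside compounds are read as MIC-0 (complete inhibition). Azoles are read as MIC-2 (50% inhibition).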

[38] = test system: Candida albicans; assay: Antifungal activity against azole-resistant Candida albicans ATCC 64124 after 48 hrs by microbroth dilution method; format: functional; details: ATCC 64124, 48 h; procedure, shortened: as §5
[39] = test system: Candida albicans; assay: Antifungal activity against azole-susceptible Candida albicans ATCC MYA-2876 after 48 hrs by microbroth dilution method; format: functional; details: ATCC MYA-2876, 48 h; procedure, shortened: as §5
[40] = test system: Candida albicans; assay: Antifungal activity against azole-resistant Candida albicans ATCC 90819 after 48 hrs by microbroth dilution method; format: functional; details: ATCC 90819, 48 h; procedure, shortened: as §5
[41] = test system: Candida albicans; assay: Antifungal activity against azole-susceptible Candida albicans ATCC MYA-2310 after 48 hrs by microbroth dilution method; format: functional; details: ATCC MYA-2310, 48 h; procedure, shortened: as §5
[42] = test system: Candida albicans; assay: Antifungal activity against azole-resistant Candida albicans MYA-1237 after 48 hrs by microbroth dilution method; format: functional; details: MYA-1237, 48 h; procedure, shortened: as §5
[43] = test system: Candida albicans; assay: Antifungal activity against azole-resistant Candida albicans MYA-1003 after 48 hrs by microbroth dilution method; format: functional; details: MYA-1003, 48 h; procedure, shortened: as §5
[44] = test system: Aspergillus nidulans; assay: Antifungal activity against Aspergillus nidulans ATCC 38163 after 48 hrs by microbroth dilution method; format: functional; details: ATCC 38163, 48 h
Procedure, shortened: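 Filamentous fungus MIC by broth microdilution, run in duplicate. All compounds are read as MIC-0 (complete inhibition).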

[45] = test system: Candida albicans; assay: Antifungal activity against azole-resistant Candida albicans ATCC 10231 after 48 hrs in presence of posaconazole by checkerboard microdilution assay; format: functional; details: ATCC 10231, 48 h; procedure, shortened: as §1
[46] = test system: Candida albicans; assay: Antifungal activity against azole-resistant Candida albicans ATCC 64124 after 48 hrs in presence of posaconazole by checkerboard microdilution assay; format: functional; details: ATCC 64124, 48 h; procedure, shortened: as §1
[47] = test system: Candida albicans; assay: Antifungal activity against azole-susceptible Candida albicans ATCC MYA-2876 after 48 hrs in presence of posaconazole by checkerboard microdilution assay; format: functional; details: ATCC MYA-2876, 48 h; procedure, shortened: as §1

CCCCCCCCCCCCCCSC[C@@H]1O[C@@H](O[C@@H]2[C@@H](O)[C@H](O[C@@H]3O[C@@H](CN)[C@H](O)[C@@H](O)[C@@H]3N)[C@@H](N)C[C@H]2N)[C@@H](O)[C@H](N)[C@H]1O (stereo in doubt)
MIC [1]: 1 µg/mL
MIC [2]: 1 µg/mL
MIC [3]: 1 µg/mL
MIC [4]: 2 µg/mL
Activity [5]: Active
LCK [6]: >=2
Activity [7]: Active
Activity [8]: 49%
hemolysis at 1 h, 7.8 ug/ml [9]: 15%
hemolysis at 1 h, 500 ug/ml [10]: 73%
IC50 [11]: > 62.5 µg/mL
IC50 [12]: > 62.5 µg/mL
MIC [13]: > 128 µg/mL
Activity [14]: inactive
Activity [15]: 84%
MIC [16]: > 128 µg/mL
MIC [17]: 0.5 µg/mL (≈ 0.718 µM)
MIC [18]: 32 µg/mL (≈ 46 µM)
MIC [19]: 32 µg/mL (≈ 46 µM)
MIC [20]: 8 µg/mL (≈ 11.5 µM)
MIC [21]: 16 µg/mL (≈ 23 µM)
MIC [22]: > 128 µg/mL
MIC [23]: > 128 µg/mL
MIC [24]: 128 µg/mL (≈ 184 µM)
MIC [25]: > 128 µg/mL
MIC [26]: 64 µg/mL (≈ 92 µM)
MIC [27]: 32 µg/mL (≈ 46 µM)
Activity [28]: inactive
Activity [29]: inactive
Activity [30]: inactive
Activity [31]: inactive
Activity [32]: inactive
Activity [33]: Active
Activity [34]: Active
Activity [35]: Active
Activity [36]: Active
MIC [37]: 7.8 µg/mL (≈ 11.2 µM)
MIC [38]: 7.8 µg/mL (≈ 11.2 µM)
MIC [39]: 7.8 µg/mL (≈ 11.2 µM)
MIC [40]: 15.6 µg/mL (≈ 22.4 µM)
MIC [41]: 7.8 µg/mL (≈ 11.2 µM)
MIC [42]: 7.8 µg/mL (≈ 11.2 µM)
MIC [43]: 7.8 µg/mL (≈ 11.2 µM)
MIC [44]: ≤ 1.95 µg/mL
MIC [45]: 4 µg/mL
MIC [46]: 1 µg/mL
MIC [47]: 1 µg/mL

— ChEMBL document CHEMBL3739331, “Synthesis and Bioactivities of Kanamycin B-Derived Cationic Amphiphiles” (J Med Chem, 2015)
